Tests used:
U-251 [1] = assay: Antiproliferative activity against human U251 cells by SRB assay; type: functional
How it was run: (§1)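 Cell growth was tested in the NIH in vitro disease-oriented human tumor cell line screen, which NCI ran for these compounds. Compounds were tested at five concentrations (100, 10, 1.0, 0.1 and 0.01 μM), and growth was read by SRB signal. GI50 is the drug concentration that reduces growth of treated cells to half that of control cells during drug incubation.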

UACC-62 [2] = assay: Antiproliferative activity against human UACC62 cells by SRB assay; type: functional; how it was run: as §1
SF-268 = assay: Antiproliferative activity against human SF268 cells by SRB assay; type: functional
How it was run: (§2)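 Tested in the NCI in vitro human tumor cell line screen, run by the National Cancer Institute. Each compound was given at five concentrations (100, 10, 1.0, 0.1 and 0.01 μM). GI50 is the drug concentration that reduces growth of treated cells to half that of control cells during drug incubation, judged from the SRB signal.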

A549 = assay: Cytotoxicity against human A549 cells; type: cell-based
How it was run: (§3)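 Tested in the NCI in vitro disease-oriented human tumour cell line screen, with screening performed by NCI. Growth was read by SRB signal over the drug incubation period at five concentrations: 100, 10, 1.0, 0.1 and 0.01 μM. GI50 is the concentration that reduces growth of treated cells to half that of control cells.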

SN12C [3] = assay: Cytotoxicity against human SN12C cells; type: cell-based
How it was run: (§4)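 Screened by NCI in its in vitro disease-oriented human tumour cell line panel. Compounds tested at five concentrations (100, 10, 1.0, 0.1 and 0.01 μM). Growth read by sulforhodamine B (SRB) signal. GI50 is the concentration reducing growth of treated cells to half that of control cells during the drug incubation.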

UACC-62 [4] = assay: Cytotoxicity against human UACC62 cells; type: cell-based; how it was run: as §4
OVCAR-3 = assay: Antiproliferative activity against human OVCAR3 cells by SRB assay; type: functional; how it was run: as §2
HCC 2998 [5] = assay: Antiproliferative activity against human HCC2998 cells by SRB assay; type: functional; how it was run: as §2
SF-539 = assay: Antiproliferative activity against human SF539 cells by SRB assay; type: functional; how it was run: as §2
KM12 = assay: Cytotoxicity against human KM12 cells; type: cell-based
TK-10 = assay: Cytotoxicity against human TK10 cells; type: cell-based; how it was run: as §4
IGROV-1 [6] = assay: Cytotoxicity against human IGROV1 cells; type: cell-based
RPMI-8226 [7] = assay: Antiproliferative activity against human RPMI8226 cells by SRB assay; type: functional; how it was run: as §2
MDA-MB-231 [8] = assay: Antiproliferative activity against human MDA-MB-231 cells by SRB assay; type: functional; how it was run: as §2
NCI-H322M = assay: Cytotoxicity against human NCI-H322M cells; type: cell-based
SN12C [9] = assay: Antiproliferative activity against human SN12C cells by SRB assay; type: functional; how it was run: as §2
OVCAR-4 = assay: Antiproliferative activity against human OVCAR4 cells by SRB assay; type: functional; how it was run: as §2
PC-3 = assay: Antiproliferative activity against human PC3 cells by SRB assay; type: functional; how it was run: as §2
U-251 [10] = assay: Cytotoxicity against human U251 cells; type: cell-based; how it was run: as §4
MDA-MB-468 = assay: Antiproliferative activity against human MDA-MB-468 cells by SRB assay; type: functional; how it was run: as §2
HCC 2998 [11] = assay: Cytotoxicity against human HCC2998 cells; type: cell-based; how it was run: as §3
MDA-MB-231 [12] = assay: Cytotoxicity against human MDA-MB-231 cells; type: functional; how it was run: as §3
M14 [13] = assay: Antiproliferative activity against human M14 cells by SRB assay; type: functional; how it was run: as §2
SW-620 = assay: Antiproliferative activity against human SW620 cells by SRB assay; type: functional; how it was run: as §1
RXF 393 = assay: Cytotoxicity against human RXF393 cells; type: cell-based; how it was run: as §3
ACHN = assay: Antiproliferative activity against human ACHN cells by SRB assay; type: functional; how it was run: as §2
NCI-H23 = assay: Cytotoxicity against human NCI-H23 cells; type: cell-based
K562 [14] = assay: Cytotoxicity against human K562 cells; type: cell-based
NCI-H522 = assay: Cytotoxicity against human NCI-H522 cells; type: cell-based; how it was run: as §3
MOLT-4 [15] = assay: Cytotoxicity against human MOLT4 cells; type: cell-based
DU-145 = assay: Antiproliferative activity against human DU145 cells by SRB assay; type: functional; how it was run: as §2
EKVX = assay: Antiproliferative activity against human EKVX cells by SRB assay; type: functional; how it was run: as §2
K562 [16] = assay: Antiproliferative activity against human K562 cells by SRB assay; type: functional; how it was run: as §2
CAKI-1 = assay: Antiproliferative activity against human Caki1 cells by SRB assay; type: functional; how it was run: as §2
786-0 [17] = assay: Cytotoxicity against human 786-0 cells; type: cell-based
HL-60(TB) = assay: Cytotoxicity against human HL-60(TB) cells; type: cell-based
SR = assay: Cytotoxicity against human SR cells; type: cell-based; how it was run: as §4
SNB-19 = assay: Antiproliferative activity against human SNB19 cells by SRB assay; type: functional; how it was run: as §2
HOP-62 = assay: Cytotoxicity against human HOP62 cells; type: cell-based; how it was run: as §3
IGROV-1 [18] = assay: Antiproliferative activity against human IGROV1 cells by SRB assay; type: functional; how it was run: as §2
A498 = assay: Antiproliferative activity against human A498 cells by SRB assay; type: functional; how it was run: as §2
OVCAR-8 = assay: Cytotoxicity against human OVCAR8 cells; type: cell-based
MDA-MB-435 = assay: Antiproliferative activity against human MDA-MB-435 cells by SRB assay; type: functional; how it was run: as §2
MCF7 = assay: Antiproliferative activity against human MCF7 cells by SRB assay; type: functional; how it was run: as §2
[19] = Cytotoxicity against human Hs 578T cells; type: cell-based
786-0 [20] = assay: Antiproliferative activity against human 786-0 cells by SRB assay; type: functional; how it was run: as §2
M14 [21] = assay: Cytotoxicity against human M14 cells; type: cell-based
RPMI-8226 [22] = assay: Cytotoxicity against human RPMI8226 cells; type: cell-based; how it was run: as §3
HCT-15 = assay: Antiproliferative activity against human HCT15 cells by SRB assay; type: functional; how it was run: as §2
CCRF-CEM = assay: Antiproliferative activity against human CCRF-CEM cells by SRB assay; type: functional; how it was run: as §2
MOLT-4 [23] = assay: Antiproliferative activity against human MOLT4 cells by SRB assay; type: functional; how it was run: as §2
COLO 205 = assay: Antiproliferative activity against human COLO205 cells by SRB assay; type: functional; how it was run: as §2
HCT-116 = assay: Antiproliferative activity against human HCT116 cells by SRB assay; type: functional; how it was run: as §2
HT-29 = assay: Cytotoxicity against human HT-29 cells; type: cell-based; how it was run: as §3

In the case of `CC(/C=C/c1ccccc1)n1cc(/C=C/C(=O)NO)nn1` (stereo not drawn), the GI50 (U-251 [1]) was 0.777 µM, the GI50 (UACC-62 [2]) was 0.524 µM and the GI50 (SF-268) was 1.51 µM. It also gave an LC50 (A549) greater than 100 µM, an LC50 (SN12C [3]) greater than 100 µM and an LC50 (UACC-62 [4]) of 7.99 µM. For the same compound, the GI50 (OVCAR-3) was 1.13 µM, the GI50 (HCC 2998 [5]) was 0.927 µM and the GI50 (SF-539) was 0.934 µM. It also gave an LC50 (KM12) of 6.82 µM, an LC50 (TK-10) of 31.9 µM and an LC50 (IGROV-1 [6]) of 5.74 µM. The GI50 (RPMI-8226 [7]) was 0.407 µM, the GI50 (MDA-MB-231 [8]) was 1.38 µM and the LC50 (NCI-H322M) was greater than 100 µM. It also gave a GI50 (SN12C [9]) of 1.29 µM, a GI50 (OVCAR-4) of 0.636 µM and a GI50 (PC-3) of 0.89 µM. It also gave an LC50 (U-251 [10]) of 4.5 µM, a GI50 (MDA-MB-468) of 0.299 µM and an LC50 (HCC 2998 [11]) of 6.91 µM. For the same compound, the LC50 (MDA-MB-231 [12]) was greater than 100 µM, the GI50 (M14 [13]) was 0.777 µM and the GI50 (SW-620) was 0.383 µM. It also gave an LC50 (RXF 393) greater than 100 µM, a GI50 (ACHN) of 0.765 µM and an LC50 (NCI-H23) of 6.61 µM. It also gave an LC50 (K562 [14]) greater than 100 µM, an LC50 (NCI-H522) of 3.62 µM and an LC50 (MOLT-4 [15]) greater than 100 µM. For the same compound, the GI50 (DU-145) was 0.803 µM, the GI50 (EKVX) was 2.09 µM and the GI50 (K562 [16]) was 0.355 µM. The GI50 (CAKI-1) was 0.401 µM, the LC50 (786-0 [17]) was 9.03 µM and the LC50 (HL-60(TB)) was greater than 100 µM. The LC50 (SR) was greater than 100 µM, the GI50 (SNB-19) was 1.87 µM and the LC50 (HOP-62) was 48.2 µM. For the same compound, the GI50 (IGROV-1 [18]) was 0.564 µM, the GI50 (A498) was 0.472 µM and the LC50 (OVCAR-8) was 6.91 µM. For the same compound, the GI50 (MDA-MB-435) was 0.44 µM, the GI50 (MCF7) was 1.16 µM and the LC50 [19] was greater than 100 µM. For the same compound, the GI50 (786-0 [20]) was 1.64 µM, the LC50 (M14 [21]) was 9.08 µM and the LC50 (RPMI-8226 [22]) was greater than 100 µM. The GI50 (HCT-15) was 2.09 µM, the GI50 (CCRF-CEM) was 0.442 µM and the GI50 (MOLT-4 [23]) was 0.377 µM. It also gave a GI50 (COLO 205) of 0.469 µM, a GI50 (HCT-116) of 0.341 µM and an LC50 (HT-29) of 33.9 µM.

Work on `CC(C)C(/C=C/c1ccccc1)n1cc(/C=C/C(=O)NO)nn1` (stereo not drawn) yielded a GI50 (U-251 [1]) of 1.13 µM, a GI50 (UACC-62 [2]) of 0.642 µM and a GI50 (SF-268) of 1.87 µM. For the same compound, the LC50 (A549) was 88.7 µM, the LC50 (SN12C [3]) was greater than 100 µM and the LC50 (UACC-62 [4]) was 6.61 µM. For the same compound, the GI50 (OVCAR-3) was 1.53 µM, the GI50 (SF-539) was 1.19 µM and the LC50 (KM12) was 9.53 µM. It also gave an LC50 (TK-10) greater than 100 µM, an LC50 (IGROV-1 [6]) of 31.6 µM and a GI50 (RPMI-8226 [7]) of 0.317 µM. It also gave a GI50 (MDA-MB-231 [8]) of 1.97 µM, an LC50 (NCI-H322M) greater than 100 µM and a GI50 (SN12C [9]) of 1.86 µM. For the same compound, the GI50 (OVCAR-4) was 4.06 µM, the GI50 (PC-3) was 1.65 µM and the LC50 (U-251 [10]) was 5.66 µM. It also gave an LC50 (MDA-MB-231 [12]) of 73.4 µM, a GI50 (SW-620) of 0.649 µM and an LC50 (RXF 393) of 7.68 µM. It also gave a GI50 (ACHN) of 1.21 µM, an LC50 (NCI-H23) of 12.6 µM and an LC50 (K562 [14]) greater than 100 µM. For the same compound, the LC50 (NCI-H522) was 8.48 µM, the LC50 (MOLT-4 [15]) was greater than 100 µM and the GI50 (DU-145) was 1.09 µM. It also gave a GI50 (EKVX) of 1.81 µM, a GI50 (K562 [16]) of 0.705 µM and a GI50 (CAKI-1) of 0.487 µM. For the same compound, the LC50 (786-0 [17]) was 6.74 µM, the LC50 (HL-60(TB)) was greater than 100 µM and the LC50 (SR) was greater than 100 µM. The GI50 (SNB-19) was 2.41 µM, the LC50 (HOP-62) was 23.4 µM and the GI50 (IGROV-1 [18]) was 1.08 µM. For the same compound, the GI50 (A498) was 1.51 µM, the LC50 (OVCAR-8) was greater than 100 µM and the GI50 (MDA-MB-435) was 0.719 µM. It also gave a GI50 (MCF7) of 1.32 µM, an LC50 [19] greater than 100 µM and a GI50 (786-0 [20]) of 1.59 µM. The LC50 (RPMI-8226 [22]) was greater than 100 µM, the GI50 (HCT-15) was 2.9 µM and the GI50 (CCRF-CEM) was 0.351 µM. For the same compound, the GI50 (MOLT-4 [23]) was 0.427 µM, the GI50 (COLO 205) was 0.932 µM and the GI50 (HCT-116) was 0.316 µM. It also gave an LC50 (HT-29) greater than 100 µM.

— ChEMBL document CHEMBL1806473, “Structure-based optimization of click-based histone deacetylase inhibitors” (Eur J Med Chem, 2011)
